Reference: ChEMBL document CHEMBL1123384, “Studies of the antitumor activity of (2-alkoxyalkyl)- and (2-alkoxyalkenyl)phosphocholines” (J Med Chem, 1986)
Converted amounts (≈) assume the structure as drawn. The source made the active and inactive calls. No cut-off for these calls is given here.

Assays:
Mus musculus [1] = species on record: Mus musculus; assay: Compound was evaluated for the induction of cytotoxic macrophages at concentration of 1 ug/mL; type: functional
How it was run: (§1)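 Peptone-elicited peritoneal macrophages were taken from C3Heb/FeJ mice (6–8 weeks) 3 days after ip peptone broth. About 4 × 10^5 cells per well were made adherent (90 min) and washed. Compound (3 mg/mL Me2SO stock, diluted in RPMI-1640 + 20% FCS) was added with 4 × 10^4 P815 mastocytoma cells, about 10:1 macrophage:target, at 37 °C, 5% CO2. After 48 h, nonadherent cells were counted by trypan blue. % cytotoxicity = (A−B)/A × 100, corrected for direct drug toxicity on targets. Mean of three experiments.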

Mus musculus [2] = species on record: Mus musculus; assay: Compound was evaluated for the induction of cytotoxic macrophages at concentration of 0.1 ug/mL; type: functional; how it was run: as §1
Mus musculus [3] = species on record: Mus musculus; assay: Compound was evaluated for the induction of cytotoxic macrophages at concentration of 0.01 ug/mL; type: functional; how it was run: as §1
X5563 [4] = assay: Compound was tested in vivo for inhibition of tumor growth of X5,563 myeloma at dose of 17 mg/kg; Number of toxic deaths over total number of mice per group (T/C), 1/10; type: functional; conditions: Mus musculus
CCRF-CEM = assay: In vitro inhibition of CCRF-CEM cell proliferation; type: functional, cell-based; conditions: Homo sapiens
How it was run: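 Human leukaemia CCRF-CEM cells were grown in RPMI 1640 with 10% dialysed FBS, 16 mM HEPES and 8 mM MOPS, at 4.8 × 10^4 cells per well, in duplicate with several concentrations. Compounds came from a 4 mg/mL Me2SO (or ethanol) stock. After 72 h of continuous exposure (5% CO2), cells were counted on a Coulter counter. IC50 was read from dose–response curves against untreated controls.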

X5563 [5] = assay: Compound was tested in vivo for inhibition of tumor growth of X5,563 myeloma at dose of 25 mg/kg; Number of toxic deaths over total number of mice per group (T/C), 0/10; type: functional; conditions: Mus musculus
X5563 [6] = assay: Compound was tested in vivo for inhibition of tumor growth of X5,563 myeloma at dose of 35 mg/kg; Number of toxic deaths over total number of mice per group (T/C), 2/9; type: functional; conditions: Mus musculus
X5563 [7] = assay: Compound was tested in vivo for inhibition of tumor growth of X5,563 myeloma at dose of 70 mg/kg; Number of toxic deaths over total number of mice per group (T/C), 2/10; type: functional; conditions: Mus musculus
P388 = assay: Compound was evaluated for the antitumor activity against P-388 leukemia; Inactive; type: functional, cell-based; conditions: Mus musculus
How it was run: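 P-388 leukaemia: DBA/2 mice were inoculated ip with 1 × 10^6 cells. Compounds were suspended in 2.5% Emulphor in 0.9% saline and given as indicated. Mean life span of treated groups was compared with controls.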

[8] = Compound was evaluated for the antitumor activity against X5563 plasma cell myeloma for ip administration and days x10; Number of toxic deaths over total number of mice per group (T/C), 0/10 at dose of 25 mg/kg; type: functional; conditions: Mus musculus, route intraperitoneal
C6 = assay: Compound was evaluated for the antitumor activity against C-6 colon for ip administration and daily x 10; 5-day delay schedule; Number of toxic deaths over total number of mice per group (T/C), 1/10 at dose of 17 mg/kg; type: functional; conditions: Mus musculus, 120 h, route intraperitoneal
X5563 [9] = assay: Compound was tested in vivo for inhibition of tumor growth of X5,563 myeloma at dose of 17 mg/kg; Number of toxic deaths over total number of mice per group (T/C), 0/10; type: functional; conditions: Mus musculus
B16 = assay: Compound was evaluated for the antitumor activity against B-16 melanoma; Inactive; type: functional, cell-based; conditions: Mus musculus
[10] = Compound was evaluated for the antitumor activity against X5563 plasma cell myeloma for po administration and daily x 10 schedule; Number of toxic deaths over total number of mice per group (T/C), 0/10 at dose of 50 mg/kg; type: functional; conditions: Mus musculus
X5563 [11] = assay: Compound was tested in vivo for inhibition of tumor growth of X5,563 myeloma at dose of 25 mg/kg; Number of toxic deaths over total number of mice per group (T/C), 1/10; type: functional; conditions: Mus musculus
C-6 colon (Mus musculus) = assay: Compound was evaluated for the antitumor activity against C-6 colon for ip administration and days 4,8,12; Number of toxic deaths over total number of mice per group (T/C), 1/10 at dose of 50 mg/kg
C3H = assay: Compound was evaluated for the antitumor activity against C3H mammary carcinoma for ip administration and daily x 10 schedule; Number of toxic deaths over total number of mice per group (T/C), 1/10 at dose of 25 mg/kg; type: functional; conditions: Mus musculus, route intraperitoneal
AC755 = assay: Compound was evaluated for the antitumor activity against AC755 breast carcinoma for ip administration and daily x 10 schedule; Number of toxic deaths over total number of mice per group (T/C), 1/7 at dose of 25 mg/kg; type: functional; conditions: Mus musculus, route intraperitoneal
6C3HED = assay: Compound was evaluated for the antitumor activity against 6C3HED lymphosarcoma for ip administration and daily x 8 schedule; Number of toxic deaths over total number of mice per group (T/C), 0/10 at dose of 35 mg/kg; type: functional; conditions: Mus musculus, route intraperitoneal
M-5 = assay: Compound was evaluated for the antitumor activity against M-5 ovarian carcinoma for ip administration and daily x 10; % day delay schedule.; type: functional, Mus musculus
X5563 [12] = assay: Compound was tested in vivo for inhibition of tumor growth of X5,563 myeloma at dose of 35 mg/kg; Number of toxic deaths over total number of mice per group (T/C), 4/10; type: functional; conditions: Mus musculus
[13] = Compound was evaluated for the antitumor activity against X5563 plasma cell myeloma for iv administration and days 4,8,12; Number of toxic deaths over total number of mice per group (T/C), 1/10 at dose of 50 mg/kg; type: functional; conditions: Mus musculus
X5563 [14] = assay: Compound was tested in vivo for inhibition of tumor growth of X5,563 myeloma at dose of 17 mg/kg; Number of toxic deaths over total number of mice per group (T/C), 3/10; type: functional; conditions: Mus musculus
X5563 [15] = assay: Compound was tested in vivo for inhibition of tumor growth of X5,563 myeloma at dose of 25 mg/kg; Number of toxic deaths over total number of mice per group (T/C), 2/10; type: functional; conditions: Mus musculus
X5563 [16] = assay: Compound was tested in vivo for inhibition of tumor growth of X5,563 myeloma at dose of 25 mg/kg; Number of toxic deaths over total number of mice per group (T/C), 0/9; type: functional; conditions: Mus musculus
X5563 [17] = assay: Compound was tested in vivo for inhibition of tumor growth of X5,563 myeloma at dose of 35 mg/kg; Number of toxic deaths over total number of mice per group (T/C), 0/9; type: functional; conditions: Mus musculus
X5563 [18] = assay: Compound was tested in vivo for inhibition of tumor growth of X5,563 myeloma at dose of 5 mg/kg; Number of toxic deaths over total number of mice per group (T/C), 4/10; type: functional; conditions: Mus musculus
X5563 [19] = assay: Compound was tested in vivo for inhibition of tumor growth of X5,563 myeloma at dose of 70 mg/kg; Number of toxic deaths over total number of mice per group (T/C), 9/10; type: functional; conditions: Mus musculus
X5563 [20] = assay: Compound was tested in vivo for inhibition of tumor growth of X5,563 myeloma at dose of 50 mg/kg; Number of toxic deaths over total number of mice per group (T/C), 1/10; type: functional; conditions: Mus musculus
X5563 [21] = assay: Compound was tested in vivo for inhibition of tumor growth of X5,563 myeloma at dose of 50 mg/kg; Number of toxic deaths over total number of mice per group (T/C), 9/10; type: functional; conditions: Mus musculus
[22] = Compound was tested in vivo for inhibition of tumor growth of X5,563 myeloma at dose of 35 mg/kg; Number of toxic deaths over total number of mice per group (T/C), 3/10; type: functional; conditions: Mus musculus, X5563

CCCCCCCCCCCCCCCCCCCCCCCC(COP(=O)([O-])OCC[N+](C)(C)C)OCC (centres undefined)
Macrophage cytotoxicity (Mus musculus [1]): 0%
Macrophage cytotoxicity (Mus musculus [2]): 2%
Macrophage cytotoxicity (Mus musculus [3]): 0%

CCCCCCCCCCC(COP(=O)([O-])OCC[N+](C)(C)C)OCC (centres undefined)
inhibition in vivo at 17 mg/kg (X5563 [4]): 41%
Macrophage cytotoxicity (Mus musculus [1]): 32%
IC50 (CCRF-CEM): 55 µg/mL (≈ 139 µM)
Macrophage cytotoxicity (Mus musculus [2]): 2%
inhibition in vivo at 25 mg/kg (X5563 [5]): 39%
Macrophage cytotoxicity (Mus musculus [3]): 1%
inhibition in vivo at 35 mg/kg (X5563 [6]): 45%

CCCCCCCCCCCCCCCCCCC(COP(=O)([O-])OCC[N+](C)(C)C)OC (centres undefined)
IC50 (CCRF-CEM): 1.5 µg/mL (≈ 3.04 µM)

CCCCC/C=C\C/C=C\CCCCCCCC(COP(=O)([O-])OCC[N+](C)(C)C)OCC (centres undefined)
IC50 (CCRF-CEM): 6 µg/mL (≈ 12.3 µM)
inhibition in vivo at 70 mg/kg (X5563 [7]): 31%

CCCCCCCCCCCCCCCCCCC(COP(=O)([O-])OCC[N+](C)(C)C)OCC (centres undefined)
inhibition (P388): inactive
inhibition in vivo at 25 mg/kg [8]: 77%
inhibition in vivo at 17 mg/kg (C6): 56%
inhibition in vivo at 17 mg/kg (X5563 [9]): 65%
inhibition (B16): inactive
inhibition in vivo at 50 mg/kg [10]: 56%
inhibition in vivo at 25 mg/kg (X5563 [11]): 80%
inhibition in vivo at 50 mg/kg (C-6 colon (Mus musculus)): 31%
Macrophage cytotoxicity (Mus musculus [1]): 29%
inhibition in vivo at 25 mg/kg (C3H): 37%
IC50 (CCRF-CEM): 0.8 µg/mL (≈ 1.58 µM)
Macrophage cytotoxicity (Mus musculus [2]): 37%
inhibition in vivo at 25 mg/kg (AC755): 42%
Macrophage cytotoxicity (Mus musculus [3]): 1%
inhibition in vivo at 35 mg/kg (6C3HED): 85%
Inhibition (M-5): 22%
inhibition in vivo at 35 mg/kg (X5563 [12]): 95%
inhibition in vivo at 50 mg/kg [13]: 43%

CCCCCCCCCCCCCCC(COP(=O)([O-])OCC[N+](C)(C)C)OCC (centres undefined)
inhibition in vivo at 17 mg/kg (X5563 [14]): 7%
IC50 (CCRF-CEM): 5.4 µg/mL (≈ 12 µM)
inhibition in vivo at 25 mg/kg (X5563 [15]): 17%
inhibition in vivo at 35 mg/kg (X5563 [12]): 80%

CCCCCCC(COP(=O)([O-])OCC[N+](C)(C)C)OCC (centres undefined)
inhibition in vivo at 25 mg/kg (X5563 [16]): 16%
inhibition in vivo at 35 mg/kg (X5563 [17]): 17%
inhibition in vivo at 17 mg/kg (X5563 [9]): 17%
Macrophage cytotoxicity (Mus musculus [1]): 0%
IC50 (CCRF-CEM): > 200 µg/mL
Macrophage cytotoxicity (Mus musculus [2]): 0%
Macrophage cytotoxicity (Mus musculus [3]): 0%

CCCCCCCCCCCCCCCCCC[C@@H](O)COP(=O)([O-])OCC[N+](C)(C)C
IC50 (CCRF-CEM): > 20 µg/mL

CCCCCCCCCCCCCCCCOC[C@H](COP(=O)([O-])OCC[N+](C)(C)C)OCC
Macrophage cytotoxicity (Mus musculus [1]): 31%
IC50 (CCRF-CEM): 2.9 µg/mL (≈ 5.69 µM)
Macrophage cytotoxicity (Mus musculus [2]): 5%
inhibition in vivo at 5 mg/kg (X5563 [18]): 18%
Macrophage cytotoxicity (Mus musculus [3]): 4%

CCCCCCCC/C=C\CCCCCCCC(COP(=O)([O-])OCC[N+](C)(C)C)OCC (centres undefined)
IC50 (CCRF-CEM): 1.6 µg/mL (≈ 3.25 µM)
inhibition in vivo at 70 mg/kg (X5563 [19]): 67%
inhibition in vivo at 50 mg/kg (X5563 [20]): 47%

CCCCCCCCCCCCCCCCCC[C@H](COP(=O)([O-])OCC[N+](C)(C)C)OC(C)=O
inhibition in vivo at 17 mg/kg (X5563 [9]): 57%
Macrophage cytotoxicity (Mus musculus [1]): 23%
IC50 (CCRF-CEM): 0.9 µg/mL (≈ 1.73 µM)
Macrophage cytotoxicity (Mus musculus [2]): 0%
inhibition in vivo at 50 mg/kg (X5563 [21]): 100%
Macrophage cytotoxicity (Mus musculus [3]): 0%
inhibition in vivo at 25 mg/kg (X5563 [15]): 39%
inhibition in vivo at 35 mg/kg [22]: 68%
